The list is not random: actives were taken first. Their share in the collection is about 12%.
ABCB1 block – human ABCB1 inhibition, ABCG2 as counter-screen | inhibition, % at 6.6 µM | CCRF-Adr cells, JC-1 efflux, flow cytometry | P08183 | 0.067% of 190,000 active; in the data active = inhibition above about 40%;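 also: higher value means more JC-1 retained so stronger ABCB1 efflux block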
ABCG2 inh – inhibitors of human ABCG2 transporter, ABCB1 counter-screen; inhibition, % at 6.6 µM; Q9UNQ0; IgMXP3 cells, JC-1 efflux, flow cytometry; 0.1% of 190,000 active;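 active = inhibition above 80%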
Target sequence (Q9UNQ0 whole entry, looked up): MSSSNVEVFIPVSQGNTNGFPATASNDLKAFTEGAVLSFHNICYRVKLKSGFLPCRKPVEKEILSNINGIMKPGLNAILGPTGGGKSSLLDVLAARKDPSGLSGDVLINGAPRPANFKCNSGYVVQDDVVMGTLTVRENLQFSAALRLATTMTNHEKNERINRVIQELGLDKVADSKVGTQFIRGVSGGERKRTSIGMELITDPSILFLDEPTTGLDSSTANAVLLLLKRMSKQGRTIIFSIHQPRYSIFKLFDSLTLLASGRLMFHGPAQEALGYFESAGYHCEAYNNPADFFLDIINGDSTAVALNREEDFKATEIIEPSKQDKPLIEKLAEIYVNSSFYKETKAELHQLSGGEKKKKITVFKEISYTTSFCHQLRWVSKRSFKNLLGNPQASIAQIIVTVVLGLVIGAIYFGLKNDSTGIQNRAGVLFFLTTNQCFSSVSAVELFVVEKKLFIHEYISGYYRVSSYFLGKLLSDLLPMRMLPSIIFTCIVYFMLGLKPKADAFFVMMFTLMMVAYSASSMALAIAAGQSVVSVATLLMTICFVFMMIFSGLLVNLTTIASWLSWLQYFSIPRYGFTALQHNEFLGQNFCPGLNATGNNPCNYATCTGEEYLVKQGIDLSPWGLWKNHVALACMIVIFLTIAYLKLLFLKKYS
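System: two drug-resistant human cell lines, ABCG2 and ABCB1; controls: nicardipine high and DMSO low controls; times: 10 min exposure at 25 °C with rotation, no wash; detection: flow cytometry of retained JC-1 fluorescence; read-out basis: percent efflux inhibition, scaled nicardipine 100% to DMSO 0%; doses: one concentration, 6.6 µM final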
L major viab – inhibitors of Leishmania major promastigote growth; Leishmania major promastigotes, resazurin fluorescence viability; inhibition, % at 10 µM; 9% of 200,000 active; AID 1063; in the data active = inhibition above about 50%;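 also: promastigotes grown with compound for 44 hours at 28 °C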
RAM inhibit – yeast RAM network inhibition; S. cerevisiae dse1pr::URA3 reporter, 5-FOA growth OD615, 2 d; analog-sensitive cbk1-as2 kinase mutant strain; inhibition, % at 50 µM; 1.8% of 190,000 active;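 active = inhibition above a set limit, 3 SD over mean compound inhibition, cut at about 8.4% in these data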;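 also: inhibition rescues growth on 5-FOA so higher OD means more RAM inhibition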
WT yeast gro inh – growth inhibition of WT yeast, mitochondrial fusion screen. mitochondrial fusion phenotypic screen, WT strain. inhibition, % at 10 µM. 2.1% of 190,000 active. AID 1362; in the data active = inhibition above about 58%; tested in S. cerevisiae
Large screens that a line does not name were inactive; ! = repeats disagree.

CCOC(=O)CN1C(c2ccc(O)cc2)Nc2ccc(Br)cc2C1c1ccccc1 (configuration not stated)	WT yeast gro inh 96
CN1CCCN(C(c2ccccc2)c2ccc(Cl)cc2)CC1 (configuration not stated)	L major viab 99
CC(/C=C/c1ccc(OCc2ccccc2)cc1)=N\O	L major viab 83
CC1=C(C(=O)c2ccccc2)C(c2cn(-c3ccccc3)nc2-c2ccc(Cl)cc2)NC(=S)N1 (configuration not stated)	L major viab 100
c1ccc(C2Nc3ccccc3-c3nc4ccccc4n32)cc1 (configuration not stated)	L major viab 69
O=C(NCC1CCCO1)c1ccc(CSCc2cccc(F)c2)o1 (configuration not stated)	none
Cc1ccc2nc(NC(=S)NC(=O)c3cccs3)sc2c1	L major viab 59
CCOC(=O)c1sc(Nc2nc3c(OC)cccc3s2)nc1C	L major viab 72.7
O=c1cc(CN2CCN(C/C=C/c3ccccc3)CC2)c2cc(O)ccc2o1	L major viab 51.0
CN(Cc1ccno1)C(=O)CC1C(=O)NCCN1CC(c1ccccc1)c1ccccc1 (configuration not stated)	none
COc1ccc(C(CC(=O)NC(C)(C)C)n2cccc2)cc1 (configuration not stated)	none
COC(=O)c1ccc(C(=O)OC)c(NC(=O)COC(=O)C2CCCCC2)c1	none
COc1ccc2cc(-c3[nH]ncc3CN3CCCN(c4ccccc4)CC3)ccc2c1	none
O=c1c(Cc2c(F)cccc2Cl)c(O)ccn1CCCN1CCOCC1	none
Oc1[nH]c2ccccc2c1N=Nc1ccc(C(F)(F)F)cn1	L major viab 55
COc1ccc(/C=C2/NC(=O)N(CC(=O)Nc3cccc(C)c3)C2=O)cc1O	none
O=C(COc1c(F)c(F)c(C(F)(F)F)c(F)c1F)Nc1ccc(N2CCOCC2)c(Cl)c1	WT yeast gro inh 69.7
CC(O)CNCCCOc1ccccc1OCc1ccccc1 (configuration not stated)	L major viab 98.9
OCCSc1nnc(Nc2ccccc2)s1	none
COCCNC(=O)c1ccccc1NC(=O)CCSc1ccccc1	none
Cc1cc(C)n(CCNc2nc3nonc3nc2N2CCCCC2)n1	none
CC(C)(C)C1CCC(OCC(O)CN2CCN(Cc3ccccc3)CC2)CC1 (configuration not stated)	L major viab 91
COc1ccc(NC(=O)Nc2cccc(C(F)(F)F)c2)cn1	none
CC(=O)c1ccc(OCC(=O)c2cc(C)n(-c3ccc4c(c3)OCO4)c2C)cc1	none
C/C(=N\NC(N)=S)C1(C)CCCCC1	none
CCOc1ccc(/C=N/NC(=O)c2cc(-c3cccn3C)n[nH]2)cc1	none
COc1ccc(CCNCC(O)COc2cccc(Br)c2)cc1 (configuration not stated)	L major viab 52
CC(C)N1C2OC(C3OC4C(O3)N(C(C)C)S(=O)(=O)N4C(C)C)OC2N(C(C)C)S1(=O)=O (configuration not stated)	WT yeast gro inh 62.8
COC(=O)c1cc2ccsc2n1Cc1nc(-c2ccc(Cl)cc2)oc1C	L major viab 99
O=C(NC1CCNCC1)C1CC1	none
O=C(CN1CCN(S(=O)(=O)c2ccccc2F)CC1)NC1CCCC1	none
O=[N+]([O-])c1cc2c(cc1Br)CCN2	none
COC(=O)C(C(=O)Nc1nc2ccccc2s1)C1CCCC1 (configuration not stated)	none
CC(=O)c1ccccc1NC(=O)Cn1c(=O)cnc2ccccc21	L major viab 58
CCNc1nc(C(=O)O)nc(N2CCOCC2)n1	none
CC(C)(C)[C@H]1C=C(C(=O)NC2CC2)O[C@@H](OCc2ccc(CO)cc2)C1	none
CN(C1CCCC1)C1CCN(C(=S)Nc2cc(F)cc(F)c2)CC1	L major viab 77
CN(C)CCOC(C)(c1ccccc1)c1ccccn1 (configuration not stated)	none
N#CC1=C(N)N(c2ccccc2)C(c2cccc([N+](=O)[O-])c2)C1(C#N)C#N (configuration not stated)	L major viab 54.1
Cc1ccc(C(=O)N(Cc2cccnc2)Cc2cc3cc(C)ccc3n3nnnc23)cc1	L major viab 96
Cc1ccc(N2C(N)=C(C#N)C(c3cccs3)C3=C2CC(C)(C)CC3=O)cc1 (configuration not stated)	L major viab 98
O=C(Nc1ccc(N2CCCCC2)cc1)c1ccccn1	WT yeast gro inh 61
O=C(CCCOc1ccc(Cl)cc1Cl)N1CCCc2ccccc21	WT yeast gro inh 75
Cc1ccc(OC(C)C(=O)N/N=C/c2ccccn2)cc1 (configuration not stated)	none
CN1CCN(CC(=O)N(C)c2nc(-c3ccccc3)cs2)CC1	L major viab 93.8
COC(=O)CS(=O)(=O)c1ccsc1C(=O)Nc1ccc(F)c(F)c1	none
COc1cccc(CC2(CO)CCCN(CC3=Cc4cc(Cl)ccc4OC3)C2)c1 (configuration not stated)	none
COc1ccc(CNC(=O)Cn2nnc(-c3ccc(NC(=O)C4CCCCC4)cc3)n2)cc1	RAM inhibit 9.0
O=C(c1cccc(C(F)(F)F)c1)C1CCCN(Cc2ccc(OCCO)cc2)C1 (configuration not stated)	L major viab 81
COc1ccc(C2=NN(C(=O)CN3CCCCC3)C(c3ccc(C)cc3)C2)cc1 (configuration not stated)	L major viab 73
CCOc1ccc(CNC(=O)c2ccc(Sc3ccc(Cl)cc3)c(NC(C)=O)c2)cc1	L major viab 95
Cc1cc(C)n2nc(/C(C#N)=C/c3ccccn3)c(C#N)c2n1	L major viab 97
CCOc1cc(CNCCO)cc(Br)c1OCc1cccs1	L major viab 100
CCC(C)c1ccc(NC(=O)COc2c(F)c(F)c(C(F)(F)F)c(F)c2F)cc1 (configuration not stated)	RAM inhibit 10.3, WT yeast gro inh 69.7
CCN(CC)C(=O)C1CCN(Cc2cccc(OCc3ccccc3)c2)CC1	L major viab 100
Cc1nn(Cc2ccccc2)c(C)c1NC(=O)Cn1nc([N+](=O)[O-])c(Cl)c1C	none
O=C(c1ccccc1)c1cnc2ccc(Cl)cc2c1N1CCOCC1	none
Cc1ccnc(N2CCCC(C(=O)NCc3cccs3)C2)n1 (configuration not stated)	none
